Laboratory results published in article PMC4484650 (Drug Design, Development and Therapy, 2015).
Several values for one entry are separate records, joined by “and”; a condition that tells them apart may be missing. Equal values may be shown once. Read-outs that look alike come from different tables or passages of the source.

What was measured:
[1] = Human mass balance and urine metabolite profile; format: in vivo, human (healthy men); conditions: 60 mg, urine 0–120 hours
Summary of the method: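 Open-label single-centre study in healthy young men. Each took one oral 5 mL solution of 60 mg [14C]-test compound (3.7 MBq), about 30 min after starting breakfast. Urine was collected in intervals to 120 h and feces in 24-h intervals to 120 h. Radioactivity was read by liquid scintillation and reported as % of dose. Urinary analytes were measured by LC–MS/MS (1–5,000 ng/mL) before and after β-glucuronidase/sulfatase deconjugation (15 h, 37°C).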

[2] = Rat mass balance and urine metabolite profile; format: in vivo, Sprague Dawley rats; conditions: rat (Sprague Dawley), 50 mg/kg, urine 0–24 hours
Summary of the method: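 Sprague Dawley rats received 50 mg/kg [14C]-test compound by gavage in ultrapure water. Urine, feces and cage wash were collected from 3 males and 3 females pre-dose and at 0–8, 8–24, 24–48 and 48–72 h. A second study collected urine from 3 males to 24 h. Radioactivity was counted by liquid scintillation as % of dose. Urinary analytes were measured by LC–MS/MS (50–24,750 ng/mL), with and without deconjugation (15 h, 37°C).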

[3] = Rat plasma PK and plasma metabolite profile after oral [14C]-levomilnacipran; format: in vivo, Sprague Dawley rats
Summary of the method: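 Male Sprague Dawley rats were gavaged with 50 mg/kg [14C]-test compound. Aortic blood was drawn under isoflurane into lithium heparin, three rats per time, from 0.25 to 72 h (second study: 1–10 h). Plasma radioactivity was counted by liquid scintillation. Parent and N-desethyl metabolite were measured by LC–MS/MS (1–500 ng/mL), and conjugates after β-glucuronidase/sulfatase deconjugation. Cmax and AUC came from non-compartmental analysis.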

[4] = format: in vivo, human (healthy men); conditions: human
[5] = Monkey mass balance and urine metabolite profile; format: in vivo, Macaca fascicularis monkeys; conditions: 30 mg/kg, urine 0–24 hours
[6] = cited from earlier work; for half-life (T1/2): humans
plasma proteins = conditions: cited from earlier work
[7] = Sprague Dawley, rat, plasma, po, 50 mg/kg

CCN(CC)C(=O)[C@@]1(c2ccccc2)C[C@H]1CN [Levomilnacipran, levomilnacipran]
Mean urinary excretion of compound [1]: 58.4 % of administered dose | Mean urinary excretion of compound ([1]; listed as levomilnacipran): 58.4 % of administered dose and 58 % of administered dose | Mean urinary excretion of compound [2]: 40.2 % of administered dose | AUC(0-inf) [3, 7]: 16600 ng·h/mL | AUC(0-t) [3, 7]: 16600 ng·h/mL | Cmax [3, 7]: 8060 ng/mL | Tmax [3, 7]: 0.5 h | Share of circulating total radioactivity ([3]; male rats, 50 mg/kg oral): about 60% | Contribution to total radioactivity plasma exposure (area under the curve) ([4]; 60 mg oral): 45.1% | Contribution to total plasma radioactivity at peak plasma levels ([4]; from average peak plasma concentrations): 61.0% | Share of total plasma radioactivity ([4]; within 12 hours of dosing): 52.9% | AUC(0-inf) ([4]; male, plasma, po, 60 mg): 2090 ng·h/mL | AUC(0-t) ([4]; male, plasma, po, 60 mg): 2060 ng·h/mL | Cmax ([4]; male, plasma, po, 60 mg): 179 ng/mL | Tmax ([4]; male, plasma, po, 60 mg): 2.75 h | half-life ([4]; male, plasma, po, 60 mg): 10.4 h | Mean urinary excretion of compound [5]: 35.5 % of administered dose

CN(C)CC(c1ccc(O)cc1)C1(O)CCCCC1 (stereo not drawn) [desvenlafaxine]
Urinary excretion as unchanged (parent) drug [6]: 45% | half-life (T1/2) [6]: 11 h | plasma protein binding (plasma proteins): 30%

CNCC[C@H](Oc1cccc2ccccc12)c1cccs1 [duloxetine]
Urinary excretion as unchanged (parent) drug [6]: less than 1% | half-life (T1/2) [6]: 12 h | plasma protein binding (plasma proteins): greater than 90%

CCN(CC)C(=O)C1(c2ccccc2)CC1CN (stereo not drawn) [milnacipran]
half-life (T1/2) [6]: 8 h | plasma protein binding (plasma proteins): 13%

COc1ccc(C(CN(C)C)C2(O)CCCCC2)cc1 (stereo not drawn) [venlafaxine]
half-life (T1/2) [6]: 5 h | plasma protein binding (plasma proteins): 27%
